Our source for the Activity values is ChEMBL document CHEMBL1153425, “Inhibitory effects of sesquiterpene lactones isolated from Eupatorium chinense L. on IgE-mediated degranulation in rat basophilic leukemia RBL-2H3 cells and passive cutaneous anaphylaxis reaction in mice” (Bioorg Med Chem, 2009).

Structures are written as SMILES. Calls of active or inactive are those of the source. The rule behind the calls is not given here.

In assay [1] the test system is RBL-2H3. Kind of assay: Inhibition of DNP/BSA-stimulated JNK1/2 phosphorylation in IgE-sensitized rat RBL2H3 cells after 10 mins by Western blot. Type of assay: functional, cell-based. The method in brief:
(§1)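 Compound-treated, IgE-sensitized RBL-2H3 cells are stimulated with DNP-BSA for 10 min and lysed in RIPA buffer with protease and phosphatase inhibitors. Lysate (20 µg protein) is run on SDS-PAGE and blotted to PVDF. Membranes are blocked with 5% milk/TPBS and probed with primary antibodies, then […] secondaries. Detection is by ECL chemiluminescence.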
On the technique in general: In western blotting, separated proteins are transferred to a membrane and probed.

The subject of assay [2] is RBL-2H3. Kind of assay: Inhibition of DNP/BSA-stimulated p38MAPK phosphorylation in IgE-sensitized rat RBL2H3 cells after 10 mins by Western blot. It counts as functional, cell-based. The method in brief:
as §1

The subject of assay [3] is RBL-2H3. Nature of the assay: Inhibition of DNP/BSA-stimulated ratio of phospho-Akt to total-Akt level in IgE-sensitized rat RBL2H3 cells after 10 mins by Western blot. It counts as functional, cell-based. The method in brief:
as §1

The test system of assay [4] is RBL-2H3. Kind of assay: Inhibition of DNP/BSA-stimulated intracellular ROS release in IgE-sensitized rat RBL2H3 cells at 10 uM after 30 mins using CM-H2DCF-DA probe by fluorimetry. It counts as functional, cell-based. In short, it runs like this:
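IgE-sensitized RBL-2H3 cells (5×10^4/well) are loaded with 10 µM CM-H2DCF-DA for 30 min at 37 °C and washed with PBS. They are then exposed 30 min to 10 µM compound and stimulated with DNP-BSA (10 µg/ml). DCF fluorescence is read at ex 490/em 530 nm.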

In assay [5] the test system is Radical scavenging activity. Nature of the assay: Antioxidant activity assessed as DPPH-radical scavenging activity at 10 uM. It counts as functional.
The test system of assay [6] is RBL-2H3. Kind of assay: Inhibition of DNP/BSA-stimulated ERK1/2 phosphorylation in IgE-sensitized rat RBL2H3 cells after 10 mins by Western blot. It counts as functional, cell-based. In short, it runs like this:
as §1

In assay [7] the test system is RBL-2H3. Nature of the assay: Inhibition of DNP/BSA-stimulated histamine release in IgE-sensitized rat RBL2H3 cells at 5 to 10 uM after 30 mins by fluorimetry. Type of assay: functional, cell-based. In short, it runs like this:
(§2)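 RBL-2H3 cells are plated at 5×10^5 cells/ml, cultured 1 h, then sensitized 24 h with mouse anti-DNP IgE (0.45 µg/ml). After washes, cells sit in Siraganian buffer (pH 7.2; 5.6 mM glucose, 1 mM CaCl2, 0.1% BSA) at 37 °C for 10 min. They are pretreated with 5 or 10 µM compound at 37 °C for 30 min, then challenged with DNP-BSA (10 µg/ml) for 10 min. The reaction is stopped on ice and supernatant taken. Read-outs: β-hexosaminidase by 1 mM p-nitrophenyl-N-acetyl-β-D-glucosaminide in citrate pH 4.5, 37 °C 1 h, A405; histamine by n-butanol/chloroform extraction and o-phthalaldehyde fluorescence (ex 360/em 450), expressed as % inhibition relative to positive and negative controls. Values are mean ± SEM, n=10.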

The test system of assay [8] is RBL-2H3. Kind of assay: Inhibition of A-23187-stimulated beta-hexosamonidase release in IgE-sensitized rat RBL2H3 cells at 5 to 10 uM after 30 mins. Type of assay: functional, cell-based.
The subject of assay [9] is RBL-2H3. Kind of assay: Inhibition of DNP/BSA-stimulated intracellular calcium release in IgE-sensitized rat RBL2H3 cells at 10 uM after 30 mins by fluorimetry. It counts as functional, cell-based. The method in brief:
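IgE-sensitized (0.45 µg/ml anti-DNP IgE, 24 h) RBL-2H3 cells at 5×10^4/well are loaded with Fluo-3 AM for 1 h. They are then incubated 30 min in loading buffer containing 10 µM compound. Ca2+ change after DNP-BSA (10 µg/ml) is read by fluorescence plate reader, ex 490/em 530 nm. Values are mean ± SEM, n=32.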
In general terms: Calcium assays in cells follow changes in intracellular calcium, usually with a dye or a luminescent sensor.

Assay [10] concerns RBL-2H3. Nature of the assay: Inhibition of DNP/BSA-stimulated beta-hexosamonidase release in IgE-sensitized rat RBL2H3 cells at 5 to 10 uM after 30 mins by colorimetry. Type of assay: functional, cell-based. In short, it runs like this: as §2

In the case of `C=C1C(=O)O[C@H]2/C=C(/C)[C@H](OC(C)=O)C[C@@H]3O[C@]3(C)C[C@@H](OC(=O)/C(=C/C)CO)[C@@H]12`, the outcome (in the assay on RBL-2H3 [1]; with RBL-2H3 [4]; in assay [5]; in the assay on RBL-2H3 [6]) was inactive. The outcome in the assay on RBL-2H3 [2] and with RBL-2H3 [3] was Active.

For `C=C1C(=O)O[C@H]2/C=C(/C)[C@@H](OC(C)=O)C/C=C(\C)C[C@@H](OC(=O)/C(=C/C)CO)[C@@H]12`, the result (with RBL-2H3 [1]; in the assay on RBL-2H3 [4]; in [5]; in the assay on RBL-2H3 [6]) was inactive. For the same compound, the result in the assay with RBL-2H3 [2] and in the assay on RBL-2H3 [3] was Active.

On to `C=C1C(=O)O[C@H]2/C=C(/C)[C@@H](OC(C)=O)C/C=C(\CO)C[C@@H](OC(=O)C(C)CC)[C@@H]12` (stereo not given in full), for which the result (with RBL-2H3 [1]; with RBL-2H3 [4]; in assay [5]; in the assay on RBL-2H3 [6]) was inactive. Moreover, the result with RBL-2H3 [2] and with RBL-2H3 [3] was Active.

Take `C=C1C(=O)O[C@@H]2/C=C(\C)C[C@H](O)/C=C(\C)C[C@@H](OC(=O)/C(=C\C)CO)[C@@H]12`: the outcome (in the assay with RBL-2H3 [1]; in the assay with RBL-2H3 [4]; in assay [5]; in the assay with RBL-2H3 [6]) was inactive. The outcome in the assay on RBL-2H3 [7], in the assay with RBL-2H3 [2], with RBL-2H3 [3], in the assay with RBL-2H3 [8], with RBL-2H3 [9] and in the assay on RBL-2H3 [10] was Active.

Consider `C=C1C(=O)O[C@@H]2/C=C(/C)[C@@H](OC(C)=O)C[C@H]3O[C@]3(C)C[C@@H](OC(=O)/C(=C/C)CO)[C@@H]12`, for which the result (in the assay on RBL-2H3 [1]; with RBL-2H3 [4]; in assay [5]; in the assay with RBL-2H3 [6]) was inactive. Besides, the outcome with RBL-2H3 [2] and in the assay on RBL-2H3 [3] was Active.

Regarding `C=C1C(=O)O[C@@H]2/C=C(\C)[C@@H](O)C/C=C(\C)C[C@@H](OC(=O)/C(=C\C)CO)[C@@H]12`, the result (in the assay with RBL-2H3 [1]; in the assay on RBL-2H3 [4]; in assay [5]; in the assay on RBL-2H3 [6]) was inactive. Moreover, the result in the assay with RBL-2H3 [2] and with RBL-2H3 [3] was Active.

For `C=C1C(=O)O[C@@H]2/C=C(\C)[C@@H](O)C/C=C(/C=O)C[C@@H](OC(=O)C(C)CC)[C@@H]12` (stereo not given in full), the outcome (in the assay with RBL-2H3 [1]; in the assay on RBL-2H3 [4]; in [5]; in the assay with RBL-2H3 [6]) was inactive. For the same compound, the outcome in the assay on RBL-2H3 [7], in the assay on RBL-2H3 [2], with RBL-2H3 [3], in the assay with RBL-2H3 [8], with RBL-2H3 [9] and in the assay on RBL-2H3 [10] was Active.
